In PubChem BioAssay AID602159 (Southern Research Specialized Biocontainment Screening …, 2011):

Test system: HEp-2 RSV CPE, time of addition, CellTiter-Glo viability
Experiment: RSV inhibitor time-of-addition profiling, late-stage follow-up, mechanism study for RSV inhibitor project, cell-based, set 2 (AID 602159)
Details: at 25 µM, stronger effect = higher value
Procedure, shortened: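 Assay system: RSV-infected HEp-2 cells; Probe or stimulus: RSV Long strain infection at MOI 0.12; Compound dosing: single 25 µM compound dose, 0.5% DMSO final; Incubation: addition -1 to 24 h post-infection, 6-day 37 °C incubation; Technique: CellTiter-Glo luminescence; Evaluation: % cell viability per addition time.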

[1] = measured here: added 1 h before infection
[2] = measured here: added 1 h post infection
[3] = measured here: added 12 h post infection
[4] = measured here: added 24 h post infection

Q: For `COCCCNC(=O)c1ccc(Cn2c(=O)c3ccccc3n(Cc3ccc(C(C)C)cc3)c2=O)cc1`, which viability (added 21 h post infection) is on record?
A: 38.8%

Q: What about the viability (added at infection) of the same molecule?
A: 44%

Q: What about the viability [1] of the same molecule?
A: 49.5%

Q: And the viability [2]?
A: 42.9%

Q: And the viability [3]?
A: 43.8%

Q: And the viability [4]?
A: 31.1%

Q: `CN(C)c1ccc(Cn2c(=O)n(Cc3ccc(C(=O)NCC4COC4)cc3)c(=O)c3ccccc32)cc1` was tested. Which viability (added 21 h post infection) did it give?
A: 96.4%

Q: And the viability (added at infection)?
A: 91.3%

Q: What about the viability [1] of the same molecule?
A: 90.1%

Q: And the viability [2]?
A: 91.6%

Q: What about the viability [3] of the same molecule?
A: 73.2%

Q: What about the viability [4] of the same molecule?
A: 78.7%

Q: With `COCCCNC(=O)c1ccc(Cn2c(=O)c3ccccc3n(Cc3ccc([N+](=O)[O-])cc3)c2=O)cc1` as the molecule, how does the viability (added 21 h post infection) read?
A: 80.1%

Q: What about the viability (added at infection) of the same molecule?
A: 72.1%

Q: What about the viability [1] of the same molecule?
A: 52.3%

Q: And the viability [2]?
A: 70.2%

Q: What about the viability [3] of the same molecule?
A: 81.9%

Q: What about the viability [4] of the same molecule?
A: 68%
